Data from ChEMBL document CHEMBL2202972, “Synthesis and biological evaluation of 2-substituted-4-(3',4',5'-trimethoxyphenyl)-5-aryl thiazoles as anticancer agents” (Bioorg Med Chem, 2012).
The source made the active and inactive calls. The calls are words filed in the database; no cut-off is given here.

Columns and labels:
HeLa [1] = experiment: Downregulation of Xiap expression in human HeLa cells at 250 to 500 nM after 24 hrs by Western blot analysis; assay type: functional, cell-based
Procedure, shortened: (§1)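 HeLa cells treated for 24 or 48 h, washed twice with ice-cold PBS and lysed on ice 30 min; lysates spun at 15000 ×g, 4 °C. Protein (20 μg) resolved by SDS–PAGE on 7.5–15% gels and blotted to PVDF. Specific primary antibodies for 2 h at room temperature, then peroxidase secondary for 60 min, ECL detection. Membranes stripped and reprobed for β-actin as loading control.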

HeLa [2] = experiment: Downregulation of Mcl-1 expression in human HeLa cells at 250 to 500 nM after 24 hrs by Western blot analysis; assay type: functional, cell-based; procedure, shortened: as §1
HeLa [3] = experiment: Effect on Bax expression in human HeLa cells at 250 to 500 nM after 24 to 48 hrs by Western blot analysis; assay type: functional, cell-based; procedure, shortened: as §1
HeLa [4] = experiment: Induction of apoptosis in human HeLa cells assessed as appearance of cleaved caspase-8 protein at 250 to 500 nM after 24 to 48 hrs by Western blot analysis; assay type: functional, cell-based; procedure, shortened: as §1
HeLa [5] = experiment: Induction of apoptosis in human HeLa cells assessed as disappearance of uncleaved caspase-2 protein at 250 to 500 nM after 24 to 48 hrs by Western blot analysis; assay type: functional, cell-based; procedure, shortened: as §1
HeLa [6] = experiment: Induction of apoptosis in human HeLa cells assessed as ROS production; assay type: functional, cell-based
HeLa [7] = experiment: Induction of apoptosis in human HeLa cells assessed as effect on caspase-9 activation at 250 to 500 nM after 24 to 48 hrs by Western blot analysis; assay type: functional, cell-based; procedure, shortened: as §1
HeLa [8] = experiment: Induction of apoptosis in human HeLa cells assessed as increase in caspase-3-mediated PARP cleavage at 250 to 500 nM after 24 to 48 hrs by Western blot analysis; assay type: functional, cell-based; procedure, shortened: as §1
HeLa [9] = experiment: Downregulation of cyclin B expression in human HeLa cells at 250 to 500 nM after 48 hrs by Western blot analysis; assay type: functional, cell-based; procedure, shortened: as §1
HeLa [10] = experiment: Effect on cyclin B expression in human HeLa cells at 250 to 500 nM after 24 hrs by Western blot analysis; assay type: functional, cell-based; procedure, shortened: as §1
[11] = target: T1, M-phase inducer phosphatase 3 (Homo sapiens) (UniProt P30307); experiment: Induction of cdc25C phosphorylation in human HeLa cells assessed as cdc2 kinase dephosphorylation at Tyr15 in human HeLa cells at 250 to 500 nM after 24 to 48 hrs by Western blot analysis; assay type: cell-based; procedure, shortened: as §1
T1 sequence (whole entry): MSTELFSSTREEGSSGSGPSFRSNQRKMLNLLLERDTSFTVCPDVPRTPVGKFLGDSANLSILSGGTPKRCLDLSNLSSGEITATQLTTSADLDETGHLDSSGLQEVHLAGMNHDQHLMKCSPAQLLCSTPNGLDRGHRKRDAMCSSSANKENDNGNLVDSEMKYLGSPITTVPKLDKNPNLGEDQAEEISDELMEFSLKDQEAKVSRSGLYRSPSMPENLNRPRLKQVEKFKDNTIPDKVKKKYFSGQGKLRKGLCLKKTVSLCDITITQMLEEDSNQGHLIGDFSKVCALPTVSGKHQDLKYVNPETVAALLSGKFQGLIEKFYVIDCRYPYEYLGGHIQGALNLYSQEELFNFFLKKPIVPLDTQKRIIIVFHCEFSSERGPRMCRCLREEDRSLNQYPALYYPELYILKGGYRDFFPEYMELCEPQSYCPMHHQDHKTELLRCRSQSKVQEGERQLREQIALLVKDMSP

[12] = target: T1, M-phase inducer phosphatase 3 (Homo sapiens); experiment: Induction of cdc25C phosphorylation in human HeLa cells at 250 to 500 nM after 24 to 48 hrs by Western blot analysis; assay type: cell-based; procedure, shortened: as §1
HeLa [13] = experiment: Cell cycle arrest in human HeLa cells assessed as decrease in accumulation of cells at S phase after 24 hrs by propidium iodide staining based flow cytometric analysis; assay type: functional
Procedure, shortened: (§2)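 HeLa or Jurkat cells (5 × 10⁵, exponential growth) treated 24 h with 31–500 nM compound. Cells fixed in ice-cold 70% ethanol, treated with lysis buffer containing RNase A and 0.1% Triton X-100, then stained with propidium iodide. DNA content measured by flow cytometry to give phase distribution. Mean ± SEM of three independent experiments.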

HeLa [14] = experiment: Cell cycle arrest in human HeLa cells assessed as accumulation of cells at G2/M phase after 24 hrs by propidium iodide staining based flow cytometric analysis; assay type: functional; procedure, shortened: as §2
Bos taurus = species: Bos taurus; experiment: Displacement of [3H]colchicine from tubulin in bovine brain at 5 uM DEAE-cellulose filter method
[15] = Inhibition of bovine brain tubulin polymerization preincubated for 15 mins by turbidimetric analysis; parameters: species or system Bos taurus
Procedure, shortened: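 Bovine brain tubulin (10 μM) in glutamate buffer preincubated with varying compound concentrations for 15 min at 30 °C, then chilled to 0 °C. GTP 0.4 mM added and mixtures warmed to 30 °C in a spectrophotometer; assembly followed by turbidity at 350 nm.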

[16] = Antiproliferative activity against human taxol-resistant A549-T12 cells expressing tubulin mutant gene after 72 hrs by MTT assay; assay type: functional, cell-based; conditions: A549, 72 h
Procedure, shortened: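 Resistant sublines cultured under selection: LoVo^Doxo (doxorubicin-resistant LoVo subclone) in complete Ham's F12 with doxorubicin 0.1 μg/mL; A549-T12 in complete DMEM with taxol 12 nM. Seeded at 8 × 10³ per well, 18 h preincubation, then 72 h compound exposure at 37 °C. MTT read-out.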

LoVo = experiment: Antiproliferative activity against human LoVo cells after 72 hrs by MTT assay; assay type: functional, cell-based
Procedure, shortened: (§3)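 Cells seeded at 8 × 10³ per well and incubated 18 h at 37 °C, 5% CO₂, then exposed to a range of compound concentrations for 72 h at 37 °C. Jurkat and HL-60 were grown in RPMI-1640, the others in DMEM, with penicillin, streptomycin and 10% FBS. DMSO stocks (10 mM); DMSO ≤0.25% final. Viability by MTT. […] Mean ± SE of ≥3 independent experiments.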

[17] = Growth inhibition of human resting PBL after 72 hrs by MTT assay; assay type: cell-based; conditions: resting peripheral blood lymphocytes (PBL)
PBL = experiment: Growth inhibition of PHA-stimulated human PBL after 72 hrs by MTT assay; assay type: functional
Jurkat [18] = experiment: Ratio of compound IC50 to CA-4 IC50 for human Jurkat cells after 72 hrs by MTT assay; assay type: functional
MCF7 [19] = experiment: Ratio of CA-4 IC50 to compound IC50 for human MCF7 cells after 72 hrs by MTT assay; assay type: functional
HT-29 = experiment: Antiproliferative activity against human HT-29 cells after 72 hrs by MTT assay; assay type: functional, cell-based; conditions: HT-29, 72 h
Jurkat [20] = experiment: Antiproliferative activity against human Jurkat cells after 72 hrs by MTT assay; assay type: functional, cell-based; procedure, shortened: as §3
MCF7 [21] = experiment: Antiproliferative activity against human MCF7 cells after 72 hrs by MTT assay; assay type: functional, cell-based; conditions: MCF7, 72 h
HL-60 = experiment: Antiproliferative activity against human HL60 cells after 72 hrs by MTT assay; assay type: functional, cell-based; conditions: HL-60, 72 h
A549 = experiment: Antiproliferative activity against human A549 cells after 72 hrs by MTT assay; assay type: functional, cell-based; conditions: A549, 72 h
HeLa [22] = experiment: Induction of survivin phosphorylation at Thr34 in human HeLa cells at 250 to 500 nM after 24 to 48 hrs by Western blot analysis

Activity [11]: Active
Activity [12]: Active
inhibition (Bos taurus): 83%
IC50 [15]: 0.89 µM
IC50 (LoVo): 0.031 µM
IC50 (HT-29): 0.0032 µM
IC50 (Jurkat [20]): 0.0017 µM
IC50 (MCF7 [21]): 0.0245 µM
IC50 (HL-60): 0.0018 µM
IC50 (A549): 0.0386 µM
Structure (SMILES): CCOc1ccc(-c2sc(NC)nc2-c2cc(OC)c(OC)c(OC)c2)cc1
Activity (HeLa [1]): Active
Activity (HeLa [2]): Active
Activity (HeLa [3]): inactive
Activity (HeLa [4]): Active
Activity (HeLa [5]): Active
Activity (HeLa [6]): Active
Activity (HeLa [7]): inactive
Activity (HeLa [8]): Active
Activity (HeLa [9]): Active
Activity (HeLa [10]): inactive
Activity (HeLa [13]): Dose-dependent effect
Activity (HeLa [14]): Dose-dependent effect
IC50 [16]: 0.0215 µM
GI50 at 72 h [17]: 0.443 µM
GI50 (PBL): 0.12 µM
Ratio IC50 (Jurkat [18]): 0.34
Ratio IC50 (MCF7 [19]): 15
Activity (HeLa [22]): Active
